Source: PubChem BioAssay (several laboratories)
Most compounds without a hit are left out; they make up all but 6.4% or so of the library.
CHOP inhibitor: inhibitors of CHOP promoter induction, primary screen, cell-based, unfolded protein response, luciferase reporter | CHO-K1 CHOP-promoter luciferase, tunicamycin-induced, 15-18 h | inhibition, % at 10 µM | 3.8% of 220,000 active | AID 2732, 2010;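 active = compounds that reduced the stress-induced luciferase reporter signal by more than about 70% of percent inhibition, limit read from the data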
NR3A LBD binder: binders of NR3A ligand-binding domain, primary screen, biophysical, differential scanning fluorimetry, uHTS. NR3A LBD differential scanning fluorimetry, Tm shift; 0% = protein alone, 100% = glycine-bound protein. AID 1259313, 2017. 2.5% of 340,000 active. Glutamate receptor ionotropic, NMDA 3A (GRIN3A) ligand-binding domain. Tm shift relative to glycine control, % at 25 µM;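 active = melting temperature shift of at least 10% of the positive control shift, at one fixed dose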
WT yeast gro inh: growth inhibition of WT strain, primary screen, mitochondrial fusion inhibitor project, WT and mutant strains, chemical genetic; mitochondrial fusion phenotypic screen; inhibition, % at 10 µM; 2.1% of 190,000 active; AID 1362, 2008; in the data active = inhibition above about 58%; tested in S. cerevisiae
MPTP block: mitochondrial permeability transition pore inhibitors, primary screen, biochemical, isolated mouse mitochondria, absorbance | Ca2+ swelling absorbance, 30 min | inhibition, % at 10 µM | 1.4% of 360,000 active | AID 602449, 2012;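 active = inhibition of 50% or more, scaled per plate between neutral and stimulator controls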
EBV gp42 inh: Epstein-Barr virus gp42 inhibitors, primary screen, biochemical, uHTS, fluorescence polarization; Fluorescence polarization binding assay, mP read-out; inhibition, % (tested at 21.74 µM); 0.42% of 220,000 active; AID 1085, 2008; in the data active = inhibition above about 50%
Target sequence (Q1HVG2 whole entry, looked up): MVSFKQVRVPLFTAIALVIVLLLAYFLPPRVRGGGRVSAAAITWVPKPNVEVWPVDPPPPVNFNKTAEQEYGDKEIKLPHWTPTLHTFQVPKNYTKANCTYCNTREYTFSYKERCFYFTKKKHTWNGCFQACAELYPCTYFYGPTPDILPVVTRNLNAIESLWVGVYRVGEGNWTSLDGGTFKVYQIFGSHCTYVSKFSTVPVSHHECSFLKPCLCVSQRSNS
TbMetRS inhib: T. brucei MetRS inhibitors, primary screen, biochemical, luminescence. methionyl-tRNA synthetase (Trypanosoma brucei brucei). purified T. brucei MetRS, ATP depletion, Kinase-Glo luminescence. inhibition, % at 11.9 µM. 0.4% of 360,000 active;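 active = inhibition above a per-plate cutoff of the control wells' mean inhibition plus 3 SD, cut at about 5.5% in these data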
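Assay system: T. brucei methionyl-tRNA synthetase, purified | Medium: HEPES buffer with MgCl2, KCl, DTT, spermine, BSA, pyrophosphatase | Compound: 11.9 µM single point | Incubation: 15 min enzyme-compound preincubation, 2 h reaction, 10 min detection, 25 °C | Measured by: Kinase-Glo luciferase luminescence reporting remaining unconsumed ATP | Measure: % inhibition normalized to control-well medians | Replication: Singlicate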
A number is an active result; i = inactive; nt = no result shown.

SMILES | CHOP inhibitor | NR3A LBD binder | WT yeast gro inh | MPTP block | EBV gp42 inh | TbMetRS inhib
O=C(C1=C[C@H](c2csc3ccccc23)C[C@H](OCc2ccc(CO)cc2)O1)N1CCN(Cc2ccccc2)CC1 | i | i | 96.6 | i | i | i
Cc1ccc(C(=O)Nc2ccc(S(=O)(=O)NCc3ccco3)cc2)cc1 | i | i | 66.2 | i | i | i
COc1cccc(COC(=O)c2ccc3c(=O)n4c(nc3c2)CCC4)c1OC | nt | i | nt | i | nt | i
Cc1ccc(/C=N/Nc2cccc3cccnc23)c(O)c1 | i | 10 | i | i | i | i
CCOc1ccc(/C=C/C(=O)c2cc(Br)ccc(=O)c2O)cc1 | 90.7 | i | i | i | i | i
Cc1cc(C(=O)N2CCN(c3ncccn3)CC2)sc1-c1ccccc1 | nt | i | nt | i | nt | i
O=C(Cn1cnc2c(nnn2-c2ccc(F)cc2)c1=O)N1CCCc2ccccc21 | i | i | i | i | i | i
COc1ccc(NS(=O)(=O)c2ccc(Br)cc2)cn1 | nt | i | nt | i | nt | i
Cc1ccc(Cl)c(NC(=O)CN2CCNC(=O)C2)c1Cl | i | i | i | i | i | i
Cc1ccc(OCC(=O)N2CCN(S(=O)(=O)c3ccc(Cl)cc3)CC2)c([N+](=O)[O-])n1 | i | i | i | i | i | i
O=C(COC(=O)c1ccc2c(c1)C(=O)N(c1cccc3ncccc13)C2=O)c1ccc(Cl)cc1 | 87 | i | i | i | i | i
CN(C)S(=O)(=O)c1cccc(C(=O)Nc2ccc(C(=O)Nc3cccc(S(N)(=O)=O)c3)cc2)c1 | nt | 21 | nt | i | nt | i
CCc1ccc(Nc2ncc3c(n2)CC(C)CC3=O)cc1 (stereo not drawn) | 73 | i | i | i | i | i
CC/C(=N\NC(=O)c1ccc2c(c1)OCO2)C12CC3CC(CC(C3)C1)C2 | 77 | i | i | i | i | i
CC(=O)c1ccc(N2CCN(C(=O)c3cccs3)C(C)C2)c(F)c1 (stereo not drawn) | nt | i | nt | i | nt | i
O=c1c2ccccc2nc(CSc2nnnn2-c2ccccc2)n1-c1ccccc1Cl | 71 | i | i | i | i | i
Cc1ccc(NC(=O)c2ccc(-c3nn(C)c(=O)c4ccccc34)cc2)cc1 | 74 | i | i | i | i | i
CCOc1ccc(NC(=S)NC23CC4CC(CC(C4)C2)C3)cc1 | nt | i | nt | i | nt | i
CCOc1ccc(CCNC(=O)Cn2cccc2C(=O)c2ccccc2C)cc1OCC | 75 | i | i | i | i | i
CC(C)(C)c1ccc(-c2cc(-c3ccccc3O)[nH]n2)cc1 | nt | 19 | nt | i | nt | i
COc1ccc(-c2cc(-c3cccs3)nc3sc(C#N)c(N)c23)cc1 | i | i | i | i | i | i
CCOC(=O)COc1cc(-n2c(=S)[nH]c3cc(OC)c(OC)cc3c2=O)c(Cl)cc1Cl | i | 13 | i | i | i | i
CCCCOC(=O)Nc1nnc(-c2ccccc2OC)s1 | 83.1 | i | i | i | i | i
Cc1ccc(S(=O)(=O)Nc2ccc(NC(=O)CN3CCCCC3)c(Cl)c2)cc1 | 94.7 | i | i | i | i | i
COc1cc(CC(NC(C)=O)C(=O)NC2CCN(C(=O)Nc3ccccc3Cl)CC2)cc(OC)c1 (stereo not drawn) | i | i | i | i | i | i
SMILES | CHOP inhibitor | NR3A LBD binder | WT yeast gro inh | MPTP block | EBV gp42 inh | TbMetRS inhib
O=C(Nc1cccnc1)OCc1ccccc1 | nt | i | nt | i | nt | i
O=C(CSc1nnc(SCc2ccc(Cl)cc2)s1)N/N=C/c1ccc(Cl)cc1Cl | 73 | i | i | i | i | i
Cc1ccccc1NC1=C/C(=N\S(=O)(=O)c2ccc(C(=O)O)cc2)c2ccccc2C1=O | nt | i | nt | i | nt | 9.7
CCOC(=O)c1sc(NC(=O)CSc2nnnn2-c2ccc(C)c(C)c2)nc1C | 93 | i | i | i | i | i
CN(CCCOc1ccccc1Br)Cc1ccccc1 | i | i | i | i | i | i
Cc1cc2nc(-c3ccccc3O)[nH]c2cc1C | nt | 26.7 | nt | i | nt | i
Cc1ccccc1NCCC(=O)Nc1ccc(F)cc1 | nt | i | nt | i | nt | i
O=C(NN=Cc1ccccc1O)C(O)(c1ccccc1)c1ccccc1 | nt | i | nt | i | nt | i
COc1ccc(NC(=S)Nc2ccc(N)c([N+](=O)[O-])c2)cc1 | i | 12 | i | i | i | i
CC(C)(C)NC(=O)CSc1nc2ccccc2n1-c1ccccc1 | 71.2 | i | i | i | i | i
Cc1cc(Nc2ccc(Cl)cc2)n(-c2cccc(Cl)c2)n1 | 72 | i | i | i | i | i
Cc1cccc(-n2c(O)c(C=Nc3ccc(O)cc3)c3ccccc3c2=O)n1 | i | i | i | i | i | i
CC(=O)c1c(C)[nH]c(C(=O)OCC(=O)Nc2cccc(S(=O)(=O)N(C)C)c2)c1C | i | i | i | i | i | i
COc1ccc(/C=C2\SC(=S)N(Cc3cccnc3)C2=O)cc1C | 88.2 | i | i | i | i | i
CNC(=S)N1N=C(c2ccc(C)cc2)CC1c1ccc(Cl)cc1 (stereo not drawn) | i | i | i | i | i | i
CCS(=O)(=O)c1ccc2oc(Nc3ccc(C(C)(C)C)cc3)nc2c1 | 72 | i | i | i | i | i
CCc1ccc(NS(=O)(=O)c2ccc3[nH]cc(C(=O)N4CCc5ccccc54)c(=O)c3c2)cc1 | i | 12 | i | i | i | i
COc1ccc(C(=O)COc2ccc(NC(C)=O)cc2)cc1 | i | 13 | i | i | i | i
Cc1ccc(NC(=O)CSc2nnc(-c3cnccn3)n2C)cc1C | nt | i | nt | i | nt | i
CC(C)=CCc1cc([C@@H]2COc3c(ccc4c3C=CC(C)(C)O4)C2)c(O)cc1O | nt | 26.6 | nt | i | nt | i
COc1ccccc1-c1nc(SCC(=O)Nc2cc(C)on2)c2c(=O)n(C)c(=O)n(C)c2n1 | nt | i | nt | i | nt | i
O=c1c(C=Nc2ccc(Cl)cc2)c[nH]n1-c1cccc(Cl)n1 | 83 | i | i | i | i | i
Nc1cccc(S(=O)(=O)Nc2ccc(Br)cc2)c1 | i | i | nt | i | i | i
CCOc1ccc(OCC(=O)NCCS(=O)(=O)N2CCN(c3ccc(F)cc3)CC2)cc1 | nt | i | nt | i | nt | i
COc1cc2c(cc1[N+](=O)[O-])-c1ccc([N+](=O)[O-])cc1C2=NNC(N)=S | nt | nt | nt | i | nt | i
CC(C)(C)c1ccc(NC(=O)COC(=O)C2(C)CC2(Cl)Cl)cc1 (stereo not drawn) | 70.2 | i | i | i | i | i
CCCC(NC(=S)NCC1CCCO1)C12CC3CC(CC(C3)C1)C2 (stereo not drawn) | 82.5 | i | 79.0 | i | i | i
c1ccc(CN2CCN(c3ncnc4c3[nH]c3ccccc34)CC2)cc1 | 87 | i | i | i | i | 6.2
CC1CCN(c2nnc(N3CCC(C)CC3)c3ccccc23)CC1 | i | i | i | i | i | i
